Bioassay records deposited in PubChem by Sanford-Burnham Center for Chemical Genomics.
mIAP inh: mouse IAP inhibition | purified mouse IAP, CDP-Star luminescence, 30 min | inhibition, % at 10 µM | 330,000 compounds, 0.2% hits | AID 2806;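 active = inhibition of at least 40% at 10 µM in the primary screen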;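 note: plate controls were DMSO with enzyme for no effect and no enzyme wells for full effect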
bIAP act: increases bovine intestinal alkaline phosphatase activity | 200,000 compounds, 0.17% hits | activation factor at 20 µM | purified bovine IAP, CDP-star luminescence, 30 min; active compounds read high; fold of DMSO-control signal, blank-subtracted;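 active = activation factor of 2 or more at 20 µM, a signal rise over negative controls twice the positive control's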
hIAP inh: blocks human intestinal alkaline phosphatase; purified IAP, CDP-Star luminescence, 30 min; inhibition, % at 10 µM; 330,000 compounds, 0.12% hits; AID 2544;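 active = inhibition reaching a set limit with compound at 10 µM in the primary screen, cut at about 35% in these data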;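 note: plate controls were DMSO wells with enzyme for no effect and no-enzyme buffer wells for full effect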
Target sequence (P09923 whole entry, looked up): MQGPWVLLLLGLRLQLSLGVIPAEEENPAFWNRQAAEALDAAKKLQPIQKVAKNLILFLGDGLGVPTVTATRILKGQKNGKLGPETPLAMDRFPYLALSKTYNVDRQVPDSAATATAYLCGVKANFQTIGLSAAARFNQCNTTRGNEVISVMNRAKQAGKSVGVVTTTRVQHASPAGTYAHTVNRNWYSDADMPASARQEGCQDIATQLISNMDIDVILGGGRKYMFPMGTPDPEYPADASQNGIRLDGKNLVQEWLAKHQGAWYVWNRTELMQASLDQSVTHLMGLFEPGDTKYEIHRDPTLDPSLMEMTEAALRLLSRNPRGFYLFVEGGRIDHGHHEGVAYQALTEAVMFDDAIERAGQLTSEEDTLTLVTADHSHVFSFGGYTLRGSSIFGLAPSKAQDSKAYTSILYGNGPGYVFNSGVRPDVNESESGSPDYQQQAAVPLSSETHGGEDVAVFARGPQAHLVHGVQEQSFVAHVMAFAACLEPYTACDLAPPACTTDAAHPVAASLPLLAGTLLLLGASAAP
mIAP act: increases mouse intestinal alkaline phosphatase activity; 330,000 compounds, 0.24% hits; AID 2805; activation factor at 10 µM; muIAP, CDP-Star luminescence, 30 min; active compounds read high; 1 = vehicle-only enzyme signal, 0 = enzyme-free wells;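 active = activation factor of at least 2 at 20 µM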
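Assay system: mouse IAP enzyme; reagent: chemiluminescent substrate CDP-Star; dosing: test compounds delivered from DMSO solution; schedule: 30 min at room temperature; measured by: luminescence from enzymatic CDP-Star hydrolysis; controls: DMSO-only wells and no-enzyme negative control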
hIAP act: increases human intestinal alkaline phosphatase activity; P09923; purified human IAP, CDP-Star luminescence, 30 min; active compounds read high; 1 = vehicle-only enzyme, 0 = enzyme-free background; activation factor at 10 µM; 330,000 compounds, 0.16% hits; AID 2524;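 active = activation factor of the enzyme at least 2-fold when tested at 20 µM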
bIAP inh: intestinal alkaline phosphatase (bovine) inhibition | purified bovine IAP, CDP-star luminescence, 30 min | inhibition, % at 20 µM | 190,000 tested, under 10 active;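 active = over 50% inhibition of intestinal alkaline phosphatase at 20 µM in the single-dose screen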
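Incubation: 30 min reaction at room temperature / Material: purified bovine intestinal alkaline phosphatase (IAP) enzyme / Input: enzyme at 1/65,000,000 dilution / Dosing: 20 µM single dose / Signal: CDP-star luminescence signal / Reagent: CDP-star chemiluminescent phosphatase substrate, 30 µM final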
hIAP act confirm: human IAP activation confirmation. shares compounds with hIAP act. purified IAP, CDP-Star luminescence, 30 min; active compounds read low. 880 compounds, 10% hits. activation (%Activity, negative = activation), % at 8.3 µM;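 active = at least twofold enzyme activation in any of six single-dose repeats, which the averaged readout prints as negative percent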
* marks the source's active call; other numbers are inactive results; . = no result given. This is a sample that favours compounds with a hit; in the whole collection about 0.77% have one here.

SMILES	mIAP inh	bIAP act	hIAP inh	mIAP act	hIAP act	bIAP inh	hIAP act confirm
Cc1ccc(OCCNC(=O)Cc2ccc(S(=O)(=O)N3CCOCC3)s2)cc1	-3	.	-7	1	1.1	.	.
CCOc1cccc(/C=N/NC(=O)c2cc(-c3cccn3C)n[nH]2)c1O	21	1.1	-162	0.79	2.6*	-12	23
COc1ccc(-n2nc3c(N4CCC(C(=O)NCc5cccc(C)c5)CC4)nnc(C)c3c2C)cc1	-27	.	-121	1.3	2.2*	.	-42
Cc1cc(C)c(S(C)(=O)=O)c(NN)n1	-4	1.2	-9	1	1.1	-19	.
CC(C)c1ccc(S(=O)(=O)Nc2ccc(O)c(Sc3ncn[nH]3)c2)cc1	35	.	-69	0.65	1.7	.	.
Cc1cc(OCC(=O)Nc2ncn[nH]2)ccc1Cl	-4	.	-101	1	2*	.	-87*
CCN(CC)C(=O)Cc1cc(C(=O)O)c2ccccc2n1	-8	1.1	-103	1.1	2*	-7	0
COc1ccccc1CCNC(=O)C1CCN(c2nnc(C)c3c(C)n(-c4ccc(C)cc4)nc23)CC1	-25	.	-132	1.3	2.3*	.	31
Cc1ccc(-c2[nH]ncc2C(=O)c2cccc(F)c2)c(O)c1	4	.	-105	0.96	2*	.	6
O=C(N/N=C/c1ccc2cccnc2c1)c1nc2ccccc2c(=O)[nH]1	9	.	-167	0.91	2.7*	.	-193*
C/C(=N/Nc1ccccc1[N+](=O)[O-])c1ccc([N+](=O)[O-])cc1	9	.	37*	0.91	0.63	.	-233*
O=C(Nc1ccc(F)cc1F)c1ccc(S(=O)(=O)NCc2ccco2)cc1	3	.	-5	0.97	1.1	.	.
COc1cccc(C2(c3cccc(OC)c3)CC2C(=O)Nc2cccc3ccccc23)c1 (centres undefined)	-6	0.6	-16	1.1	1.2	40	.
Cc1ccc(S(=O)(=O)N2CCN(C(=O)c3ccc4ccccc4n3)CC2)c(C)c1	4	.	1	0.96	0.99	.	.
COc1ccccc1C(=O)NNC(=O)c1csc(N2CCOCC2)n1	2	.	-105	0.98	2*	.	2
Cc1cc(Br)ccc1SCC(=O)OCC(=O)Nc1ccc2[nH]c(=O)[nH]c2c1	6	.	-4	0.94	1	.	.
Cc1cc(C(=O)NNC(=O)CCCCC(=O)NNC(=O)c2cc(C)[nH]n2)n[nH]1	27	0.8	-254	0.73	3.5*	20	-79
Cc1cc(C)nc(Nc2n[nH]c(COc3ccccc3)n2)n1	-1	1.3	-5	1	1.1	-26	.
Cc1ccc(-n2ncc3c(NNC(=O)c4ccco4)ncnc32)cc1Cl	4	.	-193	0.96	2.9*	.	-57
CC1CCCN(C(=O)C2CCN(S(=O)(=O)c3cccc4nsnc34)CC2)C1 (centres undefined)	6	.	49*	0.94	0.51	.	-4
CC(c1ccccc1)C(Cc1nc2ccccc2[nH]1)c1nc2ccccc2[nH]1 (centres undefined)	-71	4.1*	-118	1.7	2.2*	-306	6
COc1ccc(CN(CCNC(=O)CCCCC(=O)NCCN(Cc2ccc(OC)cc2)C(C)C)C(C)C)cc1	-16	.	41*	1.2	0.59	.	18
CC(=O)c1cccc(NC(=O)Cn2cnc(S(=O)(=O)N3CCC(C)CC3)c2)c1	8	.	2	0.93	0.98	.	.
O=C(Cn1c(=O)oc2ccccc21)Nc1n[nH]c(=S)s1	-9	.	10	1.1	0.9	.	.
CCOC(=O)N1CCC(NCc2c(C(=O)N(C)Cc3ccccc3)nc3ccccn23)CC1	-1	1	-41	1	1.4	-2	.
SMILES	mIAP inh	bIAP act	hIAP inh	mIAP act	hIAP act	bIAP inh	hIAP act confirm
Cc1nn(C(=O)CCC(=O)NCc2cccc(F)c2)c2ccccc12	2	.	39*	0.98	0.61	.	5
CC(=O)NNC(=S)Nc1cc(S(=O)(=O)N(C)C)ccc1C	6	1	-82	0.94	1.8	2	.
Cn1nc(C(=O)NNC(=O)c2ccc(Cl)c(S(N)(=O)=O)c2)c2ccccc2c1=O	33	.	-105	0.67	2.1*	.	2
O=C(COc1nc2ccccc2nc1N1CCOCC1)Nc1cccc(S(=O)(=O)N2CCCCC2)c1	1	0.9	15	0.99	0.85	6	.
Cc1cc(OCC(=O)N2CCN(c3ccccc3)CC2)c2c(C)cc(=O)oc2c1	7	.	39*	0.93	0.61	.	3
Cc1ccc2occ(/C=N/NC(=O)c3ccncc3)c(=O)c2c1	10	.	-131	0.9	2.3*	.	-31
CCc1noc(C)c1C(=O)NNC(=O)COc1ccc(Br)cc1	-1	.	-23	1	1.2	.	.
COc1ccc(C(=O)NNC2=Nc3cccc4cccc2c34)cc1	25	1.2	-34	0.75	1.3	-19	.
O=C(O)c1ccccc1C(=O)Nc1ccc(Br)c(C(F)(F)F)c1	-9	.	4	1.1	0.96	.	.
C=CCN1C(=O)/C(=C/C=C2/N(CC)c3ccc(S(=O)(=O)N(C)C)cc3N2CC)SC1=S	27	0.9	36*	0.73	0.64	14	0
CCCn1cc(CN2CCC(Oc3ccc(C(=O)N4CCCC4)cc3)CC2)c(C)n1	2	.	0	0.98	1	.	.
Cc1ccc(S(=O)(=O)N2CCN(C(=O)c3ccccc3)CC2)c(C)c1NS(C)(=O)=O	0	1.2	5	1	0.95	-24	.
CC(=O)Nc1cccc(-c2nnc(SCC(=O)n3c4c(c5ccccc53)CCCC4)n2C)c1	5	0.9	3	0.95	0.97	10	.
Cc1ccc(C(=O)NNC(=O)CCCCC(=O)NNC(=O)c2ccc(C)cc2)cc1	-4	.	-131	1	2.3*	.	-23
Cc1ccccc1N1CCN(C(=O)c2ccccc2NC(=O)/C=C\C(=O)O)CC1	-1	0.9	37*	1	0.63	10	5
COC(=O)c1cc(-c2ccccc2)n[nH]1	-2	1	-3	1	1	5	.
O=C(NCCCN1CCOCC1)C(=O)N/N=C/c1ccccc1O	-18	.	-100	1.2	2*	.	28
CC(Oc1ccccc1)C(=O)N=C1SC2CS(=O)(=O)CC2N1c1cccc(F)c1 (centres undefined)	11	.	12	0.89	0.88	.	.
COC(=O)c1ccccc1NC(=O)Nc1ccc2c(c1)OCO2	-1	0.9	5	1	0.95	13	.
O=C(NCCCN1CCCC1=O)c1ccc(NS(=O)(=O)c2cccc([N+](=O)[O-])c2)cc1	3	.	-4	0.97	1	.	.
CCCN1C2CCCC1CC(NC(=S)Nc1cccc(C)c1C)C2 (centres undefined)	-7	.	-17	1.1	1.2	.	.
CS(=O)(=O)c1ccc(C(=O)NNC(=O)c2cc(-c3ccccc3)n[nH]2)cc1	26	.	51*	0.74	0.49	.	7
